Measurements from ChEMBL document CHEMBL4118249, “Discovery and Identification of Small Molecules as Methuosis Inducers with in Vivo Antitumor Activities” (J Med Chem, 2018).

Assays:
Assay type in all cases: organism-based
Conditions in all cases: in vivo, 288 h
[1] = test system: Mus musculus; experiment: Toxicity in ICR mouse assessed as effect on AST level in serum at 20 mg/kg, iv administered once daily for 12 days
Summary of the method: (§1)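 Healthy ICR mice dosed at 20 mg/kg for 12 days; normal tissues examined for vacuoles, body weight and blood chemistry assessed.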

[2] = test system: Mus musculus; experiment: Induction of vacuolization in ICR mouse at 20 mg/kg, iv administered once daily for 12 days measured post last dose by H and E staining based light microscopic method; summary of the method: as §1
[3] = test system: Mus musculus; experiment: Toxicity in ICR mouse assessed as body weight loss at 20 mg/kg, iv administered once daily for 12 days; summary of the method: as §1
[4] = test system: Mus musculus; experiment: Toxicity in ICR mouse assessed as effect on ALT level in serum at 20 mg/kg, iv administered once daily for 12 days; summary of the method: as §1

Measured: Activity

Cc1ccc(NC(=O)c2cccc(C(F)(F)F)c2)cc1Nc1cc(-c2cccnc2)nc2[nH]ccc12.Cl
Non-Toxic: [1] | [2] | [3] | [4]
